{
  "source": "ChEMBL document CHEMBL4334552",
  "about": "“Discovery of BMS-986260, a Potent, Selective, and Orally Bioavailable TGFβR1 Inhibitor as an Immuno-oncology Agent” (ACS Med Chem Lett, 2020)",
  "key": {"MC-38 [1]": {"test_system": "MC-38", "assay": "Antitumour activity against mouse MC38 cells allografted in C57Bl/6 mouse assessed as reduction in tumour growth at 3.75 to 15 mg/kg, po qd for 28 days cotreated with anti-PD1 at 10 mg/kg, ip every 4 days for 3 doses measured for ten doubling times after cessation of treatment by digital caliper analysis", "type": "functional, organism-based", "outline": "(§1)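 C57/BL6 mice received 0.1 mL of MC38 cells (1 × 10^7 cells/mL) subcutaneously in the right flank. Mice were randomized at about 100 mm3, typically day 5. Oral dosing was once daily for 28 days at 3.75, 7.5 or 15 mg/kg. Anti-PD-1 was given at 10 mg/kg IP every 4 days for three doses. Isotype IgG1 MOPC-21 served as control on the same schedule.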"}, "TGF-beta receptor type-1 [2]": {"target": "T1, TGF-beta receptor type-1 (Homo sapiens, UniProt P36897)", "T1 sequence (P36897 whole entry)": "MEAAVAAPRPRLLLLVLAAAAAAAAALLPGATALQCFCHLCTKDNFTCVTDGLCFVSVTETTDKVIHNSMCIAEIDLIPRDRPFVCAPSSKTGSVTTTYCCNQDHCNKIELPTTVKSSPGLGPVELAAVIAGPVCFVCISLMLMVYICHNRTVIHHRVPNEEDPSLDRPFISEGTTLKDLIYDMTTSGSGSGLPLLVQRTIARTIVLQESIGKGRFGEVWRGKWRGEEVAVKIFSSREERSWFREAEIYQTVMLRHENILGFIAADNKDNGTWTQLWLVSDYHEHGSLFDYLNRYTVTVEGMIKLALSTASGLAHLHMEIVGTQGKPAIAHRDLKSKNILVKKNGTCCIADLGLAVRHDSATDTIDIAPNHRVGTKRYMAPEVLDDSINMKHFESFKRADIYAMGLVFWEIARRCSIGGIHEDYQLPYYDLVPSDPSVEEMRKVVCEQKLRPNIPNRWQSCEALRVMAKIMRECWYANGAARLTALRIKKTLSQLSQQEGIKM", "assay": "Inhibition of TGFBR1 in TGFbeta-stimulated human NHLF cells assessed as reduction in SMAD2 nuclear translocation"}, "MC-38 [3]": {"test_system": "MC-38", "assay": "Antitumour activity against mouse MC38 cells allografted in C57Bl/6 mouse assessed as reduction in tumour growth at 3.75 to 15 mg/kg, po qd for 28 days cotreated with anti-PD1 at 10 mg/kg, ip every 4 days for 3 doses by digital caliper analysis", "type": "functional, organism-based", "outline": "as §1"}, "Cytochrome P450 3A4": {"target": "Cytochrome P450 3A4 (Homo sapiens, UniProt P08684)", "sequence (P08684 whole entry)": "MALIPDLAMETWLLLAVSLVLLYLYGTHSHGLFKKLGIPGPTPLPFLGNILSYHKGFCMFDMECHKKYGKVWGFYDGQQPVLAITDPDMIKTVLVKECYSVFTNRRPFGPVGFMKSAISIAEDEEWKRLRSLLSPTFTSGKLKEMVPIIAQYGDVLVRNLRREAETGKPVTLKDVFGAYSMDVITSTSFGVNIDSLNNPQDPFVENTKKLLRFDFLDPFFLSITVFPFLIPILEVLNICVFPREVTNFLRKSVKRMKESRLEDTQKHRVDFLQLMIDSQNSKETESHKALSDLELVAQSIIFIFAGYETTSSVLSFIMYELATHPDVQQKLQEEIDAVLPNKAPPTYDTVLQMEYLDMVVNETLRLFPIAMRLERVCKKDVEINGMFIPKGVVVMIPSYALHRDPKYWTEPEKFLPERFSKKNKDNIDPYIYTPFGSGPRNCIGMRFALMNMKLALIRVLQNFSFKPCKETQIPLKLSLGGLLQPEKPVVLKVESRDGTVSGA", "assay": "Induction of recombinant CYP3A4 (unknown origin) up to 24 microM", "type": "ADME", "conditions": "recombinant enzyme"}, "[4]": {"assay": "Cmax in Sprague Dawley rat at 10 mg/kg, po", "type": "ADME, organism-based", "set-up": "dose 10 mg/kg, route oral", "conditions": "in vivo", "outline": "(§2)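 Male Sprague–Dawley rats, n = 3, given 5 mg/kg iv or 10 mg/kg po as a PEG400 solution.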"}, "[5]": {"assay": "Protein binding in rat serum assessed as unbound fraction", "type": "ADME, cell-free"}, "[6]": {"assay": "Clearance in Beagle dog at 1 mg/kg, iv", "type": "ADME, organism-based, Canis lupus familiaris", "conditions": "in vivo", "outline": "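Male Beagle dogs, n = 2, pretreated with pentagastrin. The po dose of 5 mg/kg was in 5% ethanol, 45% PEG400 and 50% 25 mM acetate buffer pH 4.0. The iv dose of 1 mg/kg was in 5:45:50 EtOH/PEG400/saline at 1 mL/kg.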"}, "[7]": {"assay": "Half life in mouse hepatocytes", "type": "ADME, cell-based, Hepatocyte"}, "Cytochrome P450 2C9": {"target": "Cytochrome P450 2C9 (Homo sapiens, UniProt P11712)", "sequence (P11712 whole entry)": "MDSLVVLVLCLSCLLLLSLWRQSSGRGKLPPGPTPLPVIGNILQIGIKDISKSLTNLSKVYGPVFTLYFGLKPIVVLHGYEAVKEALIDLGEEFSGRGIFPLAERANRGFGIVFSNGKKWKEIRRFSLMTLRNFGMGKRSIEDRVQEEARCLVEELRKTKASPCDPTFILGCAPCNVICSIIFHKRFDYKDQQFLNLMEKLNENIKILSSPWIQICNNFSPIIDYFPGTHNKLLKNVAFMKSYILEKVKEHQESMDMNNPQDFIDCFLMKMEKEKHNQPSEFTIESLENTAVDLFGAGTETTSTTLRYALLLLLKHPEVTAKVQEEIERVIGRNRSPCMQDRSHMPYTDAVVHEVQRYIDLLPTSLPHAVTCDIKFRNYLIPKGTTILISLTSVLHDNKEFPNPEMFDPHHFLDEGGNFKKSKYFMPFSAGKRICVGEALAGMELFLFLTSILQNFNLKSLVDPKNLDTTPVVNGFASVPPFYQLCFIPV", "assay": "Inhibition of recombinant CYP2C9 (unknown origin)", "type": "ADME"}, "[8]": {"assay": "Half life in Balb/C mouse at 5 mg/kg, iv", "type": "ADME, organism-based", "conditions": "in vivo", "outline": "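Male Balb/C mice (n = 3) dosed iv at 5 mg/kg in the same PK study as a 10 mg/kg oral arm. Vehicle was 70% 25 mM acetate buffer pH 4.0, 5% ethanol, 25% PEG 400. Half-life was taken from the iv arm.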"}, "MC-38 [9]": {"test_system": "MC-38", "assay": "Antitumour activity against mouse MC38 cells allografted in C57Bl/6 mouse assessed as tumour growth upto 15 mg/kg, po qd for 28 days by digital caliper analysis", "type": "functional, organism-based", "outline": "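C57/BL6 mice bearing subcutaneous right-flank MC38 tumors (0.1 mL of 1 × 10^7 cells/mL) were randomized at about 100 mm3. Monotherapy was given orally once daily for 28 days at up to 15 mg/kg.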"}, "[10]": {"assay": "Total AUC in Balb/C mouse at 5 mg/kg, iv", "type": "ADME, organism-based", "set-up": "dose 5 mg/kg, route intravenous, time AUCmax", "conditions": "in vivo", "outline": "(§3)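 Male Balb/C mice (n = 3) dosed iv at 5 mg/kg and po at 10 mg/kg. Vehicle was 70% 25 mM acetate buffer pH 4.0, 5% ethanol and 25% PEG 400.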"}, "[11]": {"target": "Voltage-gated inwardly rectifying potassium channel KCNH2 (Homo sapiens, UniProt Q12809)", "sequence (Q12809 whole entry)": "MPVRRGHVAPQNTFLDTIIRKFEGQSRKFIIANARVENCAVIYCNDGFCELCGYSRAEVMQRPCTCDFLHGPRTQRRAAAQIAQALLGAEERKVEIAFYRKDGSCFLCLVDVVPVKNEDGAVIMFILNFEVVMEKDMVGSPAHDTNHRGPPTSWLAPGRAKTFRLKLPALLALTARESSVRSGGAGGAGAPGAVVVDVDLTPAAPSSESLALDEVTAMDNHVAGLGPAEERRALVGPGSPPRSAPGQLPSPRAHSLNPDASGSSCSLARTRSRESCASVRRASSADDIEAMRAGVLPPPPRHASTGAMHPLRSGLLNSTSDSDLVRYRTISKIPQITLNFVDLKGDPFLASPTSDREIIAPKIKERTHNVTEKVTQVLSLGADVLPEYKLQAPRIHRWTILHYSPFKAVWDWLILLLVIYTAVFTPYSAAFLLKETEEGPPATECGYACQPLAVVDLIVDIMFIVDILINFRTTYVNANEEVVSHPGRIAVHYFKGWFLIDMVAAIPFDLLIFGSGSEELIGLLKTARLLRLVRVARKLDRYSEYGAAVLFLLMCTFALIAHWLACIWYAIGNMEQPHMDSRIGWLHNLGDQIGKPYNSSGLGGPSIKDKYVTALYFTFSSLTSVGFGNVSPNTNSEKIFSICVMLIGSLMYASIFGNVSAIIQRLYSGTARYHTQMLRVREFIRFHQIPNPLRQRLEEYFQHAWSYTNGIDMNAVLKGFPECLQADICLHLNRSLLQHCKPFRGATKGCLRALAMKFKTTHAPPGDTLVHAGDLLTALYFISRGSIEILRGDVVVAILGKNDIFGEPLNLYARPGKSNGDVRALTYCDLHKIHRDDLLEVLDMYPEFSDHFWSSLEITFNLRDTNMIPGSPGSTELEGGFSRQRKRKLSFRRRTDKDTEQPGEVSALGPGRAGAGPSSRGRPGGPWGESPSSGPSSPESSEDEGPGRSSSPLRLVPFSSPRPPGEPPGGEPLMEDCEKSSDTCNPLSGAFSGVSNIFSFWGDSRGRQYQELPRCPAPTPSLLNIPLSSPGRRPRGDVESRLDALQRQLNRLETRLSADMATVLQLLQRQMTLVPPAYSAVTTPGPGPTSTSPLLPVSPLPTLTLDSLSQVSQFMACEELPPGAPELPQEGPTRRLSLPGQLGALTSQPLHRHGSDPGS", "assay": "Inhibition of human ERG by electrophysiology analysis"}, "[12]": {"assay": "MRT in Balb/C mouse at 5 mg/kg, iv", "type": "ADME, organism-based", "conditions": "in vivo", "outline": "as §3"}, "[13]": {"assay": "Volume of distribution at steady state in Balb/C mouse at 5 mg/kg, iv", "type": "ADME, organism-based", "conditions": "in vivo, read-out: Vdss", "outline": "as §3"}, "[14]": {"assay": "Metabolic stability of compound in human liver microsomes assessed as compound remaining", "type": "ADME, Microsome"}, "TGF-beta receptor type-1 [15]": {"target": "T1, TGF-beta receptor type-1", "assay": "Inhibition of TGFBR1 in human biochemical assay assessed as apparent inhibition constant", "conditions": "read-out: Ki(app)"}, "[16]": {"assay": "Clearance in Sprague Dawley rat at 5 mg/kg, iv", "type": "ADME, organism-based", "conditions": "in vivo", "outline": "as §2"}, "Cytochrome P450 2C8": {"target": "T2, Cytochrome P450 2C8 (Homo sapiens, UniProt P10632)", "T2 sequence (P10632 whole entry)": "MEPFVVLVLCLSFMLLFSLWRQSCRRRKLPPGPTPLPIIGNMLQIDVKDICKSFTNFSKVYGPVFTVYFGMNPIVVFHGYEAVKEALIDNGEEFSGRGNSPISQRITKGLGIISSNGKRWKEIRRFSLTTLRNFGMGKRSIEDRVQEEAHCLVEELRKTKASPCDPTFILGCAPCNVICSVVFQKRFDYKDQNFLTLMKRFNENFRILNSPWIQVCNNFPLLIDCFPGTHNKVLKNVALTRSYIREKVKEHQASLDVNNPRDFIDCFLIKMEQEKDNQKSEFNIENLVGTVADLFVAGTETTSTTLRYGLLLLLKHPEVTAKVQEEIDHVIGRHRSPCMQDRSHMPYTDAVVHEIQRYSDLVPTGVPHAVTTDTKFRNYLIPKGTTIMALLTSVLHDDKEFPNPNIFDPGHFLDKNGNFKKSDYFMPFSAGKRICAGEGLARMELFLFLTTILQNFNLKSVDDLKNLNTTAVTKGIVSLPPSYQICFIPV", "assay": "Inhibition of recombinant CYP2C8 (unknown origin)", "type": "ADME"}, "MC-38 [17]": {"test_system": "MC-38", "assay": "Antitumour activity against mouse MC38 cells allografted in C57Bl/6 mouse assessed as reduction in tumour growth at 3.75 mg/kg, po dosed every 3 days on and 4 days off treatment regime and cotreated with anti-PD1 at 10 mg/kg, ip every 4 days for 3 doses measured for ten doubling times after cessation of treatment by digital caliper analysis", "type": "functional, organism-based", "outline": "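MC38 cells (0.1 mL at 1 × 10^7 cells/mL) were implanted subcutaneously in the right flank of C57/BL6 mice. Randomization was at about 100 mm3, typically day 5. Oral dosing ran 3 days on, 4 days off, over 28 days. Anti-PD-1 was given at 10 mg/kg IP every 4 days for three doses, with isotype MOPC-21 IgG1 as control on the same schedule.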"}, "[18]": {"assay": "Metabolic stability of compound in rat liver microsomes assessed as compound remaining after 10 mins", "type": "ADME, Microsome", "conditions": "read-out: Stability"}},
  "note": "pIC50, pKi: −log10 of the molar value. The source made the active and inactive calls. No cut-off for these calls is given here.",
  "data": [
    {"molecule": "N#Cc1cnc2ccc(-c3c(-c4ccc(F)c(Cl)c4)ncn3CCO)nn12", "values": [
      {"measurement": "inhibition", "setting": "MC-38 [1]", "value": "Active"},
      {"measurement": "pIC50", "setting": "TGF-beta receptor type-1 [2]", "value": 6.72},
      {"measurement": "inhibition", "setting": "MC-38 [3]", "value": "Active"},
      {"measurement": "Activity", "setting": "Cytochrome P450 3A4", "value": "Not Active"},
      {"measurement": "Cmax", "setting": "[4]", "value": 12.7, "unit": "µM"},
      {"measurement": "fraction unbound", "setting": "[5]", "value": 0.1},
      {"measurement": "clearance", "setting": "[6]", "value": 6.4, "unit": "mL/min/kg"},
      {"measurement": "half-life", "setting": "[7]", "value": 1.27, "unit": "h"},
      {"measurement": "pIC50", "setting": "Cytochrome P450 2C9", "value": "< 4.70"},
      {"measurement": "half-life", "setting": "[8]", "value": 9.1, "unit": "h"},
      {"measurement": "inhibition", "setting": "MC-38 [9]", "value": "inactive"},
      {"measurement": "AUC", "setting": "[10]", "value": 26.3, "unit": "µM·h"},
      {"measurement": "pIC50", "setting": "[11]", "value": "< 5.00"},
      {"measurement": "MRT", "setting": "[12]", "value": 9, "unit": "h"},
      {"measurement": "Vd", "setting": "[13]", "value": 4.5, "unit": "L/kg"},
      {"measurement": "Stability", "setting": "[14]", "value": 77, "unit": "%"},
      {"measurement": "pKi", "setting": "TGF-beta receptor type-1 [15]", "value": 9.10},
      {"measurement": "clearance", "setting": "[16]", "value": 5.6, "unit": "mL/min/kg"},
      {"measurement": "pIC50", "setting": "Cytochrome P450 2C8", "value": "< 4.70"},
      {"measurement": "inhibition", "setting": "MC-38 [17]", "value": "Active"},
      {"measurement": "remaining at 10 min", "setting": "[18]", "value": 91, "unit": "%"}
    ]}
  ]
}
